Active and inactive are the calls of the source. No cut-off for these calls is given here.
What was measured:
[1] = test system: MDA-MB-231; experiment: Cytotoxicity against human MDA-MB-231 cells after 72 hrs by MTT assay; assay type: functional, cell-based; conditions: MDA-MB-231, 72 h
[2] = Cytotoxicity against human HT29-AK cells after 72 hrs by MTT assay; assay type: functional, cell-based
[3] = test system: HL-60; experiment: Cytotoxicity against human HL60 cells after 72 hrs by MTT assay; assay type: functional, cell-based; conditions: HL-60, 72 h
In short: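 MTT viability: 2.5 × 10^4 cells/well in triplicate, exposed to 0.01–100 µM compound for 72 h at 37 °C, 5% CO2; MTT 3 h at 37 °C, SDS/DMF lysis 4 h; absorbance 570 nm (reference 590 nm); expressed as % of vehicle-only cells; IC50 from individual inhibition curves; means of three experiments with SD.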

[4] = test system: MCF7; experiment: Cytotoxicity against human MCF7 cells after 72 hrs by MTT assay; assay type: functional, cell-based; conditions: MCF7, 72 h
[5] = test system: Plasmodium falciparum; experiment: Antimalarial activity after 48 hrs against chloroquine-sensitive Plasmodium falciparum 3D7 by [3H]hypoxanthine uptake; assay type: functional, organism-based
[6] = test system: Calf thymus DNA; experiment: Binding affinity to calf thymus DNA by fluorimetric binding titration study; assay type: nucleic-acid assay; conditions: Bos taurus
[7] = test system: Nucleic Acid; experiment: Binding affinity to poy A-poly T DNA assessed as change in thermal melting temperature at compound to polynucleotide ratio of 0.3 at pH 7 by […]; assay type: nucleic-acid assay
In short: (§1)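 Thermal melting of ds-polynucleotides at r = [compound]/[polynucleotide] = 0.3, pH 7 Na cacodylate buffer 0.02 M (I = 0.005 M; poly A–poly T at I = 0.05 M); ΔTm reported, error ±0.5 °C.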

[8] = test system: Nucleic Acid; experiment: Binding affinity to poy A-poly U RNA assessed as change in thermal melting temperature at compound to polynucleotide ratio of 0.3 at pH 7 by […]; assay type: nucleic-acid assay; in short: as §1
[9] = test system: Nucleic Acid; experiment: Binding affinity to poy A-poly U RNA by fluorimetric binding titration study; assay type: nucleic-acid assay
[10] = test system: Calf thymus DNA; experiment: Binding affinity to calf thymus DNA assessed as change in thermal melting temperature at compound to polynucleotide ratio of 0.3 at pH 7 by thermal melting analysis; conditions: Bos taurus
[11] = test system: HL-60; experiment: Induction of apoptosis in human HL60 cells assessed as induction of mitochondrial membrane depolarization by tetramethylrhodamine ethyl ester-based flow cytometry; assay type: functional, cell-based
In short: (§2)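 HL60 cells treated 24 h; 5 × 10^5 cells washed in HBSS, loaded with 50 nM TMRE in HBSS for 10 min at 37 °C; ≥500 cells read by flow cytometry on FL-2 to score depolarised mitochondria; mean ± SD of three independent experiments, Mann-Whitney U vs drug blank.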

[12] = test system: HL-60; experiment: Induction of apoptosis in human HL60 cells assessed as induction of mitochondrial membrane depolarization at 1 uM by tetramethylrhodamine ethyl ester-based flow cytometry; assay type: functional, cell-based; in short: as §2
[13] = test system: HL-60; experiment: Induction of apoptosis in human HL60 cells assessed as caspase-3 activation after 24 hrs by Western blot analysis; assay type: functional, cell-based
In short: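 HL60 cells treated 24 h with 0.5, 1.0, 5 or 10 µM alongside untreated control; 3 × 10^6 cells washed and sonicated, protein by Bradford; 20 µg per lane denatured 3 min at 95 °C, resolved on 14% SDS–PAGE, transferred to nitrocellulose; read-out pro-caspase-3 (32 kDa) and processed active subunit.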

[14] = test system: HL-60; experiment: Induction of apoptosis in human HL60 cells assessed as accumulation at sub-G0/G1 phase after 24 hrs by propidium iodide-based flow cytometry; assay type: functional, cell-based
In short: (§3)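 HL60 cells treated 24 h; 1 × 10^6 cells washed in HBSS, fixed in ice-cold 70% ethanol at −20 °C for 2 h, stained with PI (40 µg/mL) plus RNase 0.1 mg/mL and 3.8 mM sodium citrate in PBS, 30 min at 37 °C; ≥5000 cells read on FL-2; sub-G0/G1 fraction from DNA content; mean ± SD of three independent experiments, Mann-Whitney U vs drug blank.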

[15] = test system: HL-60; experiment: Induction of apoptosis in human HL60 cells assessed as accumulation at sub-G0/G1 phase at 10 uM after 24 hrs by propidium iodide-based flow cytometry; assay type: functional; in short: as §3
[16] = test system: HL-60; experiment: Induction of apoptosis in human HL60 cells assessed as induction of mitochondrial membrane depolarization at 10 uM after 24 hrs by tetramethylrhodamine ethyl ester-based flow cytometry; assay type: functional; in short: as §2
[17] = test system: Calf thymus DNA; experiment: Binding affinity to calf thymus DNA assessed as intercalation into double helix by circular dichroism analysis; assay type: nucleic-acid assay; conditions: Bos taurus
In short: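 CD spectra of ct-DNA (1 × 10^-5 mol dm^-3) titrated at various r = [compound]/[ctDNA], change followed at 280 nm; induced acridine CD band at ct-DNA 1 × 10^-4 mol dm^-3; pH 7 Na cacodylate buffer, I = 0.05 M.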

[18] = test system: Nucleic Acid; experiment: Binding affinity to poy A-poly U RNA assessed as intercalation into double helix by circular dichroism analysis; assay type: nucleic-acid assay

SMILES | IC50 [1] | IC50 [2] | IC50 [3] | IC50 [4] | IC50 [5] | Ks [6] | ΔTm [7] | ΔTm [8] | Ks [9] | ΔTm [10] | Activity [11] | Activity [12] | Activity [13] | Activity [14] | Activity [15] | Activity [16] | Activity [17] | Activity [18]
COc1ccc2nc3cc(Cl)ccc3c(NCCCCNC(=O)C[C@H]3O[C@@H]4O[C@@]5(C)CC[C@H]6[C@H](C)CC[C@@H]([C@H]3C)[C@@]46OO5)c2c1 | 43.3 µM | 247 µM | 1.58 µM | 11.7 µM | 0.0203 µM | – | – | – | – | – | – | – | – | – | – | – | – | –
COc1ccc2nc3cc(Cl)ccc3c(N3CCN(C(=O)C[C@H]4O[C@@H]5O[C@@]6(C)CC[C@H]7[C@H](C)CC[C@@H]([C@H]4C)[C@@]57OO6)CC3)c2c1 | 21.1 µM | > 750 µM | 0.56 µM | 3.51 µM | 0.29 µM | – | – | – | – | – | – | – | – | – | – | – | – | –
COc1ccc2nc3cc(Cl)ccc3c(NCCN)c2c1 | 8.12 µM | 6.57 µM | 12.5 µM | – | – | 1 ×10⁶ /M | 2.9 °C | 2.2 °C | 1 ×10⁶ /M | 9.3 °C | – | – | – | – | – | – | – | –
COc1ccc2nc3cc(Cl)ccc3c(NCCCNC(=O)C[C@H]3O[C@@H]4O[C@@]5(C)CC[C@H]6[C@H](C)CC[C@@H]([C@H]3C)[C@@]46OO5)c2c1 | 11.6 µM | 9.91 µM | 3.08 µM | 11.8 µM | 0.0224 µM | – | – | – | – | – | Dose-dependent effect | Active | Dose-dependent effect | Dose-dependent effect | 57% | 98% | – | –
C[C@H]1[C@@H](O)O[C@@H]2O[C@@]3(C)CC[C@H]4[C@H](C)CC[C@@H]1[C@@]24OO3 [ARTENIMOL] | 99.8 µM | 16.1 µM | – | 45.2 µM | 0.0023 µM | – | – | – | – | – | – | – | – | – | – | – | – | –
COc1ccc2nc3cc(Cl)ccc3c(NCCNC(=O)C[C@H]3O[C@@H]4O[C@@]5(C)CC[C@H]6[C@H](C)CC[C@@H]([C@H]3C)[C@@]46OO5)c2c1 | 49 µM | 194 µM | 1.17 µM | 13.7 µM | 0.00596 µM | 1 ×10⁶ /M | 0.6 °C | 2.4 °C | 1 ×10⁶ /M | 3.1 °C | – | – | – | – | – | – | inactive | inactive
